Test results from ChEMBL document CHEMBL3351994, “Synthesis and biological evaluation of novel millepachine derivatives as a new class of tubulin polymerization inhibitors” (J Med Chem, 2014).
≈ marks a conversion by molar mass, not a printed value.

What was measured:
HepG2 [1] = experiment: Induction of apoptosis in human HepG2 cells assessed as viable cells at 100 nM after 48 hrs by annexin-V-FITC and propidium iodide staining based flow cytometry (reference value: 93.2%); format: functional; conditions: HepG2, 48 h, read-out: Activity
[2] = Antiproliferative activity against human A2780S cells assessed as inhibition of cell proliferation after 48 hrs by MTT assay; format: functional, cell-based; conditions: A2780, 48 h
Summary of the method: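 Cells grown in DMEM with 10% FBS, penicillin/streptomycin at 37 °C, 5% CO2. 1000 cells/well seeded, incubated overnight, then exposed to various doses for 48 h. MTT added for 4 h, formazan dissolved in DMSO, absorbance read at 590 nm. IC50 = concentration inhibiting proliferation by 50%, mean ± SEM of dose–response curves from at least three independent experiments.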

[3] = Antiproliferative activity against adriamycin resistant human MCF7/ADR cells assessed as inhibition of cell proliferation after 48 hrs by MTT assay; format: functional, cell-based; conditions: NCI/ADR-RES
Summary of the method: (§1)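 Cells grown at 37 °C in humidified 5% CO2. K562, C26 and HCT lines in RPMI-1640; other lines in DMEM; both media with 10% FBS, penicillin and streptomycin. 1000 cells/well seeded, incubated overnight, then compound at various doses for 48 h. MTT added for 4 h, formazan dissolved in DMSO, absorbance read at 590 nm. IC50 from dose–response curves, mean ± SEM of at least three independent experiments.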

HepG2 [4] = experiment: Induction of apoptosis in human HepG2 cells assessed as viable cells at 200 nM after 48 hrs by annexin-V-FITC and propidium iodide staining based flow cytometry (reference value: 93.2%); format: functional; conditions: HepG2, 48 h, read-out: Activity
[5] = Cmax in rat at 2.25 mg/kg, iv; format: ADME, organism-based; design: dose 2.25 mg/kg, route intravenous; conditions: in vivo
Summary of the method: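 Rat pharmacokinetics; oral and intravenous dosing, with group sizes of 5, 5 and 4 rats. Parameters derived: systemic clearance, volume of distribution, area under the plasma concentration–time curve, maximum plasma concentration and percent oral bioavailability.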

HepG2 [6] = experiment: Induction of apoptosis in human HepG2 cells assessed as late apoptotic cells at 200 nM after 24 hrs by annexin-V-FITC and propidium iodide staining based flow cytometry (reference value: 1.03%); format: functional
Summary of the method: (§2)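 HepG2 cells treated with 50, 100 or 200 nM compound or DMSO vehicle for 24 or 48 h at 37 °C. Labeled with annexin-V-FITC and PI and analyzed by flow cytometry. Cells classified as early apoptotic (annexin-V+/PI−), late apoptotic (annexin-V+/PI+) or necrotic (annexin-V−/PI+).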

HepG2 [7] = experiment: Induction of apoptosis in human HepG2 cells assessed as necrotic cells at 200 nM after 24 hrs by annexin-V-FITC and propidium iodide staining based flow cytometry (reference value: 2.16%); format: functional; summary of the method: as §2
Rattus norvegicus [8] = experiment: Systemic clearance in rat at 9 mg/kg, po; format: ADME, organism-based; design: dose 9 mg/kg, route oral; conditions: in vivo
HepG2 [9] = experiment: Induction of cell cycle arrest in human HepG2 cells assessed as accumulation at S phase phase at 50 nM after 24 hrs by propidium iodide staining based flow cytometry (reference value: 30.6%); format: functional
HepG2 [10] = experiment: Induction of apoptosis in human HepG2 cells assessed as late apoptotic cells at 100 nM after 48 hrs by annexin-V-FITC and propidium iodide staining based flow cytometry (reference value: 1.03%); format: functional; summary of the method: as §2
HepG2 [11] = experiment: Induction of cell cycle arrest in human HepG2 cells assessed as accumulation at G2/M phase phase at 50 nM after 24 hrs by propidium iodide staining based flow cytometry (reference value: 11.2%); format: functional
[12] = Antiproliferative activity against cisplatin resistant human […] cells assessed as inhibition of cell proliferation after 48 hrs by MTT assay; format: functional, cell-based; conditions: A2780cisR; summary of the method: as §1
HepG2 [13] = experiment: Induction of apoptosis in human HepG2 cells assessed as early apoptotic cells at 50 nM after 48 hrs by annexin-V-FITC and propidium iodide staining based flow cytometry (reference value: 3.63%); format: functional; summary of the method: as §2
[14] = Antiproliferative activity against human ES2 cells assessed as inhibition of cell proliferation after 48 hrs by MTT assay; format: functional, cell-based; conditions: ES-2, 48 h
HepG2 [15] = experiment: Induction of apoptosis in human HepG2 cells assessed as necrotic cells at 50 nM after 24 hrs by annexin-V-FITC and propidium iodide staining based flow cytometry (reference value: 2.16%); format: functional
HepG2 [16] = experiment: Induction of cell cycle arrest in human HepG2 cells assessed as accumulation at G0/G1 phase at 50 nM after 24 hrs by propidium iodide staining based flow cytometry (reference value: 58.2%); format: functional
HepG2 [17] = experiment: Induction of apoptosis in human HepG2 cells assessed as necrotic cells at 200 nM after 48 hrs by annexin-V-FITC and propidium iodide staining based flow cytometry (reference value: 2.16%); format: functional
HepG2 [18] = experiment: Induction of apoptosis in human HepG2 cells assessed as viable cells at 50 nM after 48 hrs by annexin-V-FITC and propidium iodide staining based flow cytometry (reference value: 93.2%); format: functional; conditions: HepG2, 48 h, read-out: Activity
HepG2 [19] = experiment: Induction of cell cycle arrest in human HepG2 cells assessed as accumulation at G2/M phase phase at 100 nM after 24 hrs by propidium iodide staining based flow cytometry (reference value: 11.2%); format: functional
HepG2 [20] = experiment: Induction of cell cycle arrest in human HepG2 cells assessed as accumulation at G0/G1 phase at 200 nM after 24 hrs by propidium iodide staining based flow cytometry (reference value: 58.2%); format: functional
MCF7 [21] = experiment: Resistance index, ratio of IC50 for adriamycin resistant human MCF7 cells to IC50 for parental human MCF7 cells; format: functional
HepG2 [22] = experiment: Induction of apoptosis in human HepG2 cells assessed as early apoptotic cells at 200 nM after 48 hrs by annexin-V-FITC and propidium iodide staining based flow cytometry (reference value: 3.63%); format: functional; summary of the method: as §2
Rattus norvegicus [23] = experiment: Volume of distribution at steady state in rat at 9 mg/kg, po; format: ADME, organism-based; design: dose 9 mg/kg, route oral; conditions: in vivo
U-251 = experiment: Antiproliferative activity against human U251 cells assessed as inhibition of cell proliferation after 48 hrs by MTT assay; format: functional, cell-based; conditions: U-251, 48 h; summary of the method: as §1
HepG2 [24] = experiment: Induction of apoptosis in human HepG2 cells assessed as necrotic cells at 50 nM after 48 hrs by annexin-V-FITC and propidium iodide staining based flow cytometry (reference value: 2.16%); format: functional
HepG2 [25] = experiment: Induction of apoptosis in human HepG2 cells assessed as late apoptotic cells at 100 nM after 24 hrs by annexin-V-FITC and propidium iodide staining based flow cytometry (reference value: 1.03%); format: functional; summary of the method: as §2
MCF7 [26] = experiment: Antiproliferative activity against human MCF7 cells assessed as inhibition of cell proliferation after 48 hrs by MTT assay; format: functional, cell-based; conditions: MCF7, 48 h; summary of the method: as §1
NCI-H358 = experiment: Antiproliferative activity against human NCI-H358 cells assessed as inhibition of cell proliferation after 48 hrs by MTT assay; format: functional, cell-based; conditions: NCI-H358, 48 h; summary of the method: as §1
[27] = Solubility in PBS solution by nephelometry; format: physicochemical
Summary of the method: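 Maximum soluble concentration in PBS, determined by nephelometry.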

HepG2 [28] = experiment: Induction of apoptosis in human HepG2 cells assessed as necrotic cells at 100 nM after 48 hrs by annexin-V-FITC and propidium iodide staining based flow cytometry (reference value: 2.16%); format: functional; summary of the method: as §2

## COc1ccc(/C=C/C(=O)c2ccc(OC)c3c2OC(C)(C)C=C3)cc1N
HepG2 [1]
  viability at 0.1 µM: 48.8%
[2]
  IC50: 20 nM
[3]
  IC50: 17 nM
HepG2 [4]
  viability at 0.2 µM: 41.7%
[5]
  Cmax: 2940 ng/mL
HepG2 [6]
  Activity: 23.46%
HepG2 [7]
  Activity: 1.95%
Rattus norvegicus [8]
  CL: 98.3 mL/min/kg
HepG2 [9]
  Activity: 23.9%
HepG2 [10]
  Activity: 29.45%
HepG2 [11]
  Activity: 19.5%
[12]
  IC50: 14 nM
HepG2 [13]
  Activity: 13.45%
[14]
  IC50: 8 nM
HepG2 [15]
  Activity: 4.71%
HepG2 [16]
  Activity: 56.6%
HepG2 [17]
  Activity: 3.54%
HepG2 [18]
  viability at 0.05 µM: 66.1%
HepG2 [19]
  Activity: 37.4%
HepG2 [20]
  Activity: 37.6%
MCF7 [21]
  Ratio IC50: 1.6
HepG2 [22]
  Activity: 20.14%
Rattus norvegicus [23]
  Vdss: 25 L/kg
U-251
  IC50: 24 nM
HepG2 [24]
  Activity: 2.76%
HepG2 [25]
  Activity: 12.43%
MCF7 [26]
  IC50: 27 nM
NCI-H358
  IC50: 12 nM
[27]
  solubility kinetic: 8 µg/mL (≈ 21.9 µM)
HepG2 [28]
  Activity: 5.45%
